Measurements: ChEMBL document CHEMBL4049387, “Combination of l-Carnitine with Lipophilic Linkage-Donating Gemcitabine Derivatives as Intestinal Novel Organic Cation Transporter 2-Targeting Oral Prodrugs” (J Med Chem, 2017)
pIC50: −log10 of the molar value.

Assays:
Caco-2 [1] = test: Ratio of IC50 for cytotoxicity against human Caco2 cells in presence of L-carnitine to IC50 for cytotoxicity against human Caco2 cells in absence of L-carnitine; assay type: functional
Mus musculus [2] = test: Toxicity in Kunming mouse assessed as inflammatory infiltrates in spleen at 102 mg/kg, po administered once daily for 14 days by hematoxylin/eosin staining based optical microscopic analysis; assay type: organism-based; settings: in vivo, 336 h
How it was run: (§1)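 Kunming mice, four per group, dosed orally once daily for 14 days with test article or physiological saline control, body weight recorded every other day. After sacrifice, heart, liver, spleen, lung and kidney were fixed at once in 10% buffered formalin, paraffin-embedded, sectioned, H&E stained and examined by optical microscopy for hydropic degeneration, inflammatory infiltrates and fibrosis.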

[3] = Half life in rat hepatic homogenates at 5 uM by HPLC method; assay type: ADME, tissue-based, Liver
How it was run: (§2)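 Compound at 5 µM final in rat plasma, 20% rat hepatic homogenate or 20% rat intestinal homogenate at 37 °C for 24 h. Homogenates made by homogenizing 0.3 g saline-washed tissue in 1 mL saline, spun 13,000 rpm 4 °C 5 min. Sampled at intervals, analysed by HPLC. t1/2 = 0.693/k.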

Mus musculus [4] = test: Toxicity in Kunming mouse assessed as inflammatory infiltrates in lung at 102 mg/kg, po administered once daily for 14 days by hematoxylin/eosin staining based optical microscopic analysis; assay type: organism-based; settings: in vivo, 336 h; how it was run: as §1
Mus musculus [5] = test: Toxicity in Kunming mouse assessed as fibrosis in cardiac muscle at 102 mg/kg, po administered once daily for 14 days by hematoxylin/eosin staining based optical microscopic analysis; assay type: organism-based; settings: in vivo, 336 h
How it was run: (§3)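 Kunming mice, four per group, dosed orally once daily for 14 days with 102 mg/kg or saline control; body weight recorded every other day. Heart, liver, spleen, lung and kidney fixed in 10% buffered formalin, paraffin-embedded, sectioned, stained with hematoxylin and eosin, and examined by optical microscopy.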

Lung = test: Drug uptake in mouse lung at 102 mg/kg, po administered as single dose at 0.5 hrs post dose; assay type: ADME, organism-based; settings: in vivo
How it was run: (§4)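 Mice, three per time point, single oral dose of 102 mg/kg (equivalent to 50 mg/kg gemcitabine). Heart, liver, spleen, lung, kidney and brain collected at 0.16, 0.5 and 2 h, rinsed in saline. 0.3 g tissue homogenized 1 min in 1 mL saline, spun 13,000 rpm 4 °C 5 min. Gemcitabine measured in supernatant.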

OCTN2 = test: Ratio of drug transport in OCTN2 (unknown origin) expressing HEK293 cells assessed as transporter-mediated drug uptake at 25 uM to drug uptake in HEK293 cells at 25 uM; assay type: ADME, cell-based; settings: human, HEK293 cells expressing OCTN2, against HEK293 cells
How it was run: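 OCTN2-transfected HEK293 cells and mock HEK293 cells incubated with 25 µM compound at 37 °C for 15 min, then cellular uptake measured; n = 2.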

Mus musculus [6] = test: Toxicity in Kunming mouse assessed as inflammatory infiltrates in kidney at 102 mg/kg, po administered once daily for 14 days by hematoxylin/eosin staining based optical microscopic analysis; assay type: organism-based; settings: in vivo, 336 h; how it was run: as §3
[7] = Stability of the compound in pH 6.8 phosphate buffer at 5 uM by HPLC method; assay type: physicochemical; settings: pH 6.8, 5 µM
How it was run: (§5)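 Compound dissolved at 5 µM in phosphate buffer (pH 1.2, 6.8 or 7.4), held at 37 °C for 24 h. Aliquots taken at intervals and analysed by HPLC. t1/2 = 0.693/k from linear regression of pseudo-first-order kinetics.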

Mus musculus [8] = test: Toxicity in Kunming mouse assessed as […] degeneration in kidney at 102 mg/kg, po administered once daily for 14 days by hematoxylin/eosin staining based optical microscopic analysis; assay type: organism-based; settings: in vivo, 336 h; how it was run: as §3
[9] = Half life in rat intestinal homogenates at 5 uM by HPLC method; assay type: ADME, tissue-based, Intestine; how it was run: as §2
Spleen = test: Drug uptake in mouse spleen at 102 mg/kg, po administered as single dose at 0.5 hrs post dose; assay type: ADME, organism-based; settings: in vivo; how it was run: as §4
BXPC-3 = test: Cytotoxicity against human BxPC3 cells assessed as decrease in cell viability after 48 hrs by MTT assay; assay type: functional, cell-based
How it was run: (§6)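 BxPC-3 and Caco-2 cells exposed to compounds for 48 h. Viability read by MTT assay kit. IC50 calculated from dose-response.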

Heart = test: Drug uptake in mouse heart at 102 mg/kg, po administered as single dose at 2 hrs post dose; assay type: ADME, organism-based; settings: in vivo; how it was run: as §4
Mus musculus [10] = test: Toxicity in Kunming mouse assessed as fibrosis in hepatocytes at 102 mg/kg, po administered once daily for 14 days by hematoxylin/eosin staining based optical microscopic analysis; assay type: organism-based; settings: in vivo, 336 h; how it was run: as §3
Mus musculus [11] = test: Toxicity in Kunming mouse assessed as inflammatory infiltrates in hepatocytes at 102 mg/kg, po administered once daily for 14 days by hematoxylin/eosin staining based optical microscopic analysis; assay type: organism-based; settings: in vivo, 336 h; how it was run: as §3
[12] = Half life in pH 1.2 phosphate buffer at 5 uM by HPLC method; assay type: physicochemical; how it was run: as §5
[13] = Tmax in Wistar rat at 50 mg/kg, po administered as single dose by UPLC-MS/MS method; assay type: ADME, organism-based; settings: in vivo
How it was run: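 Wistar rats, six per group, single oral dose equivalent to 50 mg/kg gemcitabine; separate group given gemcitabine iv at 7.5 mg/kg. Oral sampling at 5, 10, 15, 30 min and 1, 2, 4, 6, 8, 12, 24 h; iv at 15, 30 min and 2, 4, 8, 12, 24 h. Blood into THU-pretreated heparinized tubes, centrifuged 3000 × g 15 min, plasma at -80 °C. Prodrug and gemcitabine quantified by UPLC-MS/MS. F = AUCpo×Div/AUCiv/Dpo×100%.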

Caco-2 [14] = test: Cytotoxicity against human Caco2 cells assessed as decrease in cell viability after 48 hrs by MTT assay; assay type: functional, cell-based; settings: Caco-2, 48 h; how it was run: as §6
Mus musculus [15] = test: Toxicity in Kunming mouse assessed as […] degeneration in hepatocytes at 102 mg/kg, po administered once daily for 14 days by hematoxylin/eosin staining based optical microscopic analysis; assay type: organism-based; settings: in vivo, 336 h; how it was run: as §3
[16] = molecular target: T1, Organic cation/carnitine transporter 2 (Homo sapiens, UniProt O76082); test: Ratio of drug transport assessed as OCTN2 transporter mediated drug uptake in human Caco2 cells at 100 uM in absence of L-carnitine to drug transport assessed as OCTN2 transporter mediated drug uptake in human Caco2 cells at 100 uM in presence of L-carnitine; assay type: ADME, cell-based; settings: caco-2, 100 µM
T1 sequence (O76082 whole entry): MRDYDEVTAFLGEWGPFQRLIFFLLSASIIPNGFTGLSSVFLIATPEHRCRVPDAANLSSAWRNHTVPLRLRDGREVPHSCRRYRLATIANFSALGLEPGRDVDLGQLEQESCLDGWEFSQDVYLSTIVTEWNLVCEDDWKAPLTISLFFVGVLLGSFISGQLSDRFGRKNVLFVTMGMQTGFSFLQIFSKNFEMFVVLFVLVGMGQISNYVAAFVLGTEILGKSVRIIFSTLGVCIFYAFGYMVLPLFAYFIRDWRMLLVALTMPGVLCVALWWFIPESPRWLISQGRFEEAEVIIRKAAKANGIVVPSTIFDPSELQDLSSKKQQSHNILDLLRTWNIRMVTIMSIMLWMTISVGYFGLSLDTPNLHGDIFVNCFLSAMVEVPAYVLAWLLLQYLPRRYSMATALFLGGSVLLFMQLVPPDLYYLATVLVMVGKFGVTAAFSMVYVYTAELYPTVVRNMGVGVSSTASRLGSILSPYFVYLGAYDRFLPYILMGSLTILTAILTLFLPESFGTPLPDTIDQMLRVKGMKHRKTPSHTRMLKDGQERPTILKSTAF

Q: For C[N+](C)(C)CC(CC(=O)[O-])OC(=O)CCCCC(=O)Nc1ccn([C@@H]2O[C@H](CO)[C@@H](O)C2(F)F)c(=O)n1 (some centres not stated), which “Ratio IC50” value (Caco-2 [1]) is on record?
A: The value was 8.

Q: What about the Activity (Mus musculus [2]) of the same compound?
A: Its Activity is “Non-Toxic”.

Q: What about the half-life at 5 µM [3] of the same compound?
A: The half-life at 5 µM was 17.4 h.

Q: And the Activity (Mus musculus [4])?
A: The Activity was “Non-Toxic”.

Q: And the Activity (Mus musculus [5])?
A: Its Activity is “Non-Toxic”.

Q: What about the Drug uptake (Lung) of the same compound?
A: The Drug uptake was “Active”.

Q: And the uptake ratio at 25 µM (OCTN2)?
A: Its uptake ratio at 25 µM is 3 to 8.

Q: And the Activity (Mus musculus [6])?
A: The Activity was “Non-Toxic”.

Q: And the Stability [7]?
A: Its Stability is “Stable”.

Q: What about the Activity (Mus musculus [8]) of the same compound?
A: The Activity was “Non-Toxic”.

Q: And the half-life at 5 µM [9]?
A: Its half-life at 5 µM is 78.7 h.

Q: And the Drug uptake (Spleen)?
A: The Drug uptake was “Active”.

Q: What about the Activity (BXPC-3) of the same compound?
A: Its Activity is “Dose-dependent effect”.

Q: What about the pIC50 (BXPC-3; BXPC-3, 48 h) of the same compound?
A: Its pIC50 is 6.49.

Q: What about the Drug uptake (Heart) of the same compound?
A: Its Drug uptake is “Not Active”.

Q: What about the Activity (Mus musculus [10]) of the same compound?
A: Its Activity is “Non-Toxic”.

Q: What about the Activity (Mus musculus [11]) of the same compound?
A: The Activity was “Non-Toxic”.

Q: What about the half-life at 5 µM [12] of the same compound?
A: The half-life at 5 µM was 4.4 h.

Q: What about the Tmax [13] of the same compound?
A: Its Tmax is 1.3 h.

Q: And the pIC50 (Caco-2 [14])?
A: Its pIC50 is 4.39.

Q: What about the Activity (Mus musculus [15]) of the same compound?
A: The Activity was “Non-Toxic”.

Q: What about the Ratio [16] of the same compound?
A: Its Ratio is 2.2 to 3.7.
